The text below walks through data of ChEMBL document CHEMBL4011589, “Discovery of novel furanone derivatives as potent Cdc7 kinase inhibitors” (Eur J Med Chem, 2017).

Series [1] deals with CDC7/DBF4 (Cell division cycle 7-related protein kinase/Activator of S phase kinase) (Homo sapiens, UniProt O00311). The experiment in a line: Inhibition of recombinant human Cdc7 (1 to 574 residues)/human N-terminal GST-tagged ASK (1 to 674 residues) expressed in baculovirus expression system using FITC-labeled MCM2 peptide as substrate measured after 5 hrs in presence of 5 uM ATP. In short, it runs like this:
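Cdc7 enzymatic assay with 5 µM ATP. IC50 values are the mean of duplicate measurements.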

Series [2] is described as follows: Stability in human liver microsomes assessed as compound remaining at 1 uM in presence of NADPH after 30 mins by LC-MS/MS analysis. The format is ADME, microsome. Particulars: read-out: Stability. The essentials:
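Human liver microsomes are incubated with compound for 30 min. The read-out is the percentage of parent compound remaining.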

In series [3] the target is CDC7/DBF4 (Cell division cycle 7-related protein kinase/Activator of S phase kinase) (Homo sapiens) (UniProt Q9UBU7+O00311). Put plainly: Ratio of IC50 for recombinant human Cdc7 (1 to 574 residues)/human N-terminal GST-tagged ASK (1 to 674 residues) expressed in baculovirus expression system in presence of […] to IC50 for recombinant human Cdc7 (1 to 574 residues)/human N-terminal GST-tagged ASK (1 to 674 residues) expressed in baculovirus expression system in presence of 5 uM ATP.

The nature of series [4]: Stability of the compound in 50% KOH. It counts as physicochemical.
For series [5], the species on record is Mus musculus. The experiment in a line: Stability in mouse liver microsomes assessed as compound remaining at 1 uM in presence of NADPH after 30 mins by LC-MS/MS analysis.
Series [6] is described as follows: Stability of the compound under basic condition. The format is physicochemical.

Take `O=C1C(C(=O)N2CCCCC2)=C(Nc2ccccc2)O/C1=C\c1c[nH]c2ncccc12`: the half-inhibitory concentration (IC50) in series [1] worked out at 890 nM.

Turning to `CCOC(=O)C1=C(Nc2ccc(F)cc2)O/C(=C\c2c[nH]c3ncccc23)C1=O`, the remaining at 0.5 h, 1 µM in series [2] turned out to be 52%. For the same compound, the half-maximal inhibitory concentration (IC50) in series [1] worked out at 4.3 nM.

Turning to `CCOC(=O)C1=C(Nc2ccccc2)O/C(=C\c2c[nH]c3ncc(Cl)cc23)C1=O`, the half-inhibitory concentration (IC50) in series [1] came out at 44 nM.

Regarding `CCOC(=O)C1=C(Nc2ccccc2)O/C(=C\c2ccc(O)c(C)c2)C1=O`, in series [1], the concentration for half-maximal inhibition (IC50) came to 1200 nM.

In the case of `CCOC(=O)C1=C(Nc2ccccc2)O/C(=C\c2ccc3c(c2)OCO3)C1=O`, in series [1], the IC50 worked out at 3200 nM.

Turning to `NC(=O)C1=C(Nc2ccccc2)O/C(=C\c2c[nH]c3ncccc23)C1=O`, the half-maximal inhibitory concentration (IC50) in series [1] is > 10000 nM.

Turning to `CCOC(=O)C1=C(Nc2ccccc2)S/C(=C\c2c[nH]c3ncccc23)C1=O`, the half-maximal inhibitory concentration (IC50) in series [1] was > 10000 nM.

With `CCOC(=O)C1=C(Nc2ccccc2)O/C(=C\c2c[nH]c3ncccc23)C1=O`, in series [3], the Ratio IC50 is 21. Moreover, the Stability result is on record as “Unstable” in series [4] and “Stable” in series [6]. Further, the remaining at 0.5 h, 1 µM in series [2] was found to be 23%; in series [5] it was 7.9%. In addition, the IC50 in series [1] was in the range of 3.3 to 3.8 nM.

As for `CCNC(=O)C1=C(Nc2ccccc2)O/C(=C\c2c[nH]c3ncccc23)C1=O`, in series [1], the concentration for half-maximal inhibition (IC50) came out at 1600 nM.

For `O=C(O)C1=C(Nc2ccccc2)O/C(=C\c2c[nH]c3ncccc23)C1=O`, the IC50 in series [1] is 9.9 nM.

With `CCOC(=O)C1=C(Nc2ccc(OC)cc2)O/C(=C\c2c[nH]c3ncccc23)C1=O`, the remaining at 0.5 h, 1 µM in series [2] is 33%. In addition, in series [1], the IC50 stood at 4.9 nM.
